High-throughput results: PubChem, Broad Institute
Most compounds without a hit are left out; they make up all but 4.4% or so of the library.
HIF act = HIF pathway transcriptional activators, primary screen, cell-based, U2OS HRE-luciferase, luminescence; U2OS HRE-luciferase reporter; normalized: DMSO 0%, desferrioxamine 100%; activation, % at 7.5 µM (by protocol); 300,000 tested, 0.32% active;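 active = mean activation of at least 10% of the iron chelator positive control signal, with at least half of replicates also reaching 10%; inconclusive = mean and replicate majority disagree about reaching 10%; inactive = mean and most replicates under 10%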
HSF1 inh = HSF1 inhibitors in luciferase reporter cells, primary screen, cell-based, NIH3T3, luminescence | NIH3T3-HGL HSE-luciferase, MG132-induced, luminescence 8 h; stronger effect = lower value | activity change, negative = inhibition, % at 7.5 µM (by protocol) | 300,000 tested, 0.77% active;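 active = more than half of replicate wells show activity change below -50%, luminescence cut by over half; inconclusive = some wells, but at most half, below -50%; inactive = no replicate well below -50%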;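 also: luciferase reports HSF-1 transcriptional activity via heat shock element; 0% = median of DMSO wells and -100% = zero luminescence signal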
Calb FLC = C. albicans growth inhibition with fluconazole, primary screen, CaCi-2 strain, Alamar Blue fluorescence; C. albicans CaCi-2 (fluconazole-resistant clinical isolate) + fluconazole, 48 h; growth inhibition, % (test concentration not listed); 300,000 tested, 0.57% active; AID 1979, 2009;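 active = growth inhibition above about 58% in most replicates, limit read from the data, passing the limit was not always enough; inconclusive = exactly half the replicates above a set limit; inactive = most replicates below a set limit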;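 also: all wells also contain fluconazole at 8 µg/ml as a sub-toxic cotreatment; 0% = median of DMSO wells and 100% = median of geldanamycin control wells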
HSF1 activator = HSF-1 activators, primary screen, NIH3T3-HGL cells, MG132 stress, luminescence, single point. NIH3T3-HGL HSF-1 luciferase reporter, 8 h; 100% = twice DMSO control signal. activation, % at 9 µM. 300,000 tested, 1.7% active;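 active = mean replicate activation of at least 50% with a set share of replicates each reaching 50%; inconclusive = only one of those two conditions met; inactive = mean below 50% and too few replicates reaching it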;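 also: 0% = median of the neutral control wells and 100% = twice that signal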
T cruzi inh = inhibitors of intracellular T. cruzi growth, primary screen, luminescence, NIH3T3 host cells; T. cruzi beta-gal in NIH3T3, 90 h; inhibition, % (no concentration beside the values); 300,000 tested, 1.4% active; AID 1885, 2009;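 active = mean inhibition across valid replicates above about 55%, limit read from the data; inconclusive = mean below that limit but half or more replicates reach it; inactive = mean below it, under half of replicates reach it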;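 also: signal also drops with host cell toxicity which is not excluded here; 0% = plate median of DMSO wells and 100% = zero luminescence signal; higher percent means less beta-gal luminescence so fewer parasites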
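System – NIH/3T3 host cells with β-galactosidase reporter T. cruzi · Doses – single 50 nL compound addition per well in DMSO · Reagent – 5000 T. cruzi trypomastigotes/well · Medium – Low-serum DMEM with 2% FBS · Timing – ≥90 h infection period, 3 h prior cell attachment · Evaluation – parasite load inhibition, % · Technique – GalScreen luminescence, 60 min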
Active calls of the source: *; ? = inconclusive; . = no result given.

SMILES | HIF act | HSF1 inh | Calb FLC | HSF1 activator | T cruzi inh
Cc1ccc(C(C[N+](=O)[O-])c2c(-c3ccccc3O)[nH][nH]c2=O)cc1 (stereo not drawn) | 0.0 | 0.9 | ? | 16.6 | 6.2
O=C(Nc1cccc(Cl)c1)Nc1ccccc1-n1ccnc1 | 0.2 | -0.1 | -15.0 | 0.1 | 56.6*
Oc1cccc(N2Cc3ccccc3C2)c1 | 0.5 | -7.5 | 7.1 | 19.8 | 3.1
O=S(=O)(/N=C(/Nc1cccc2ccccc12)c1ccccc1)c1ccccc1 | -0.4 | 20.8 | 31.9 | 41.2 | 18.0
COc1ccccc1C(=O)N1N=C(c2ccc(NS(C)(=O)=O)cc2)CC1c1cccs1 (stereo not drawn) | 0.3 | 12.4 | 4.7 | 54.2* | 3.7
CCN1CCN(c2cc(C)c3cc(NC(=S)N4CCCC(C)C4)ccc3n2)CC1 (stereo not drawn) | 0.8 | -78.7* | 9.4 | -81.7 | 35.9
O=C(Nc1ccc(S(=O)(=O)N2CCOCC2)cc1)c1ccc(Cl)cc1Cl | 0.7 | -66.5* | -4.1 | -73.9 | -4.2
O=C(c1ccc(Cl)cc1)N1CCC(C(=O)N2CCCc3ccccc32)CC1 | 0.2 | 4.3 | 2.8 | -6.0 | 2.5
O=S(=O)(O)c1nc2ccccc2[nH]1 | -0.2 | 1.5 | 5.6 | -2.7 | 1.9
COc1ccc(CCNC(=O)COC(=O)COc2ccc(C#N)cc2)cc1 | 0.1 | -4.3 | -11.3 | -17.5 | -16.3
COc1ccccc1-n1c(SCC(=O)NC2CCS(=O)(=O)C2)nc2cc([N+](=O)[O-])ccc21 (stereo not drawn) | -0.2 | -1.1 | -3.4 | 0.0 | 8.6
CCOC(=O)c1c(N)n(-c2ccc(N)cc2)c2nc3ccccc3nc12 | 0.2 | -1.9 | 26.0 | -14.4 | -2.5
COc1ccccc1C(O)c1nccn1C (stereo not drawn) | 0.2 | -3.3 | -0.5 | -4.7 | 1.5
Oc1cccc(/C=N/c2c(-c3ccco3)nc3ccccn23)c1 | 17.7* | -2.3 | 7.1 | 1.1 | 6.2
Cc1ccc(NC(=O)c2noc(C(C)C)c2[N+](=O)[O-])cc1 | 0.2 | 1.0 | 92.0* | 14.5 | 11.1
O=C(CCN1CCCCCC1)Nc1ccc(F)cc1 | 0.7 | 2.6 | 22.9 | -0.7 | -35.6
CC(=O)Nc1ccc(CN2CCC(CO)(CCOc3ccccc3)CC2)cc1 | -0.7 | -56.2* | -10.0 | -62.2 | 9.7
Cc1cccc(N(CC(=O)NCc2ccc(F)cc2)C(=O)c2csnn2)c1C | -0.3 | 13.3 | -6.0 | 52.2* | -8.0
O=C(CSc1nnc(-c2ccc(Br)o2)n1Cc1ccccc1)c1ccccc1F | 0.8 | 31.7 | 20.5 | 72.4* | 8.4
O=C(Nc1ccccn1)c1csc2c1CCCC2 | 1.2 | 43.5 | -0.7 | 52.7* | -10.3
NC(=O)c1cnn2c(-c3ccc(Cl)cc3Cl)ccnc12 | -3.3 | 3.2 | 2.5 | 3.8 | -12.4
Oc1ccc2ccccc2c1CN1CCOCC1 | 0.4 | 70.6 | 20.4 | 82.8* | -16.6
O=C1[C@@H]2Cc3c([nH]c4ccccc34)C(c3cccc([N+](=O)[O-])c3)N2C(=O)CN1C1CCN(Cc2ccccc2)CC1 (stereo partly drawn) | -35.3 | 14.0 | 17.7 | 35.4 | 70.9*
Cc1ncsc1CCC(=O)N1CCCC(Nc2ccc(C(C)C)cc2)C1 (stereo not drawn) | -0.1 | -2.0 | -7.1 | -2.0 | 1.1
O=C(Nc1cccc(F)c1)c1ccc2c(c1)OCCO2 | 4.2 | 22.6 | 5.3 | 57.2* | 13.9
SMILES | HIF act | HSF1 inh | Calb FLC | HSF1 activator | T cruzi inh
COc1ccc2c(c1)CC/C2=N\OC(=O)c1ccccc1C | 2.1 | 21.6 | 5.2 | 61.3* | 0.7
CCOc1ccc(C(C)=O)cc1CN1C(=O)NC2(CCCCCCC2)C1=O | -0.3 | -9.2 | -20.2 | -6.9 | 4.7
COc1ccc(OC)c(NC(=O)CNC(c2ccccc2)c2ccccc2)c1 | -1.2 | 16.1 | 10.0 | 62.2* | 26.4
CCN(CC)c1nc(C)nc2c1cnn2CCc1ccccc1 | 2.1 | 37.2 | -5.6 | 56.7* | -7.8
Cc1noc(NC(=O)c2ccc(Cl)c(Cl)c2)c1Cl | 0.4 | 1.8 | 89.4* | 7.5 | 12.6
CN(C)C(C)(C)/C=C/C(O)(c1ccccc1)c1ccccc1 | -0.3 | -9.0 | 0.4 | -1.1 | 6.3
CSc1nc(C)cc(SCC(=O)N/N=C/c2ccccc2)n1 | 0.0 | -4.4 | -10.5 | 23.7 | 3.0
Cc1ccc(NC(=O)c2ccc3c(c2)S(=O)(=O)c2ccccc2C3=O)cc1S(=O)(=O)N1CCOCC1 | -0.3 | -3.5 | 3.3 | 13.3 | -16.3
COc1ccc(N2CCN(C(CNC(=O)C(=O)NCCCn3ccnc3)c3cccnc3)CC2)cc1 (stereo not drawn) | -0.2 | -8.0 | -20.6 | -2.9 | 62.7*
S=C(Nc1ccccc1)Nc1nc2ccccc2n1CCOc1ccccc1 | 0.0 | -6.5 | 93.8* | -1.0 | 5.3
COC(=O)c1ccc(NC(=O)CCN2CCN(Cc3ccccc3)CC2)cc1 | 0.7 | -7.4 | -16.6 | 4.0 | 65.3*
CCOC(=O)c1c(-c2ccccc2)oc2ccc(OCC(O)CNCCN(C)C)cc12 (stereo not drawn) | -21.6 | -11.5 | -23.7 | -9.6 | 78.5*
CC(NC(=O)Cn1cc([N+](=O)[O-])cn1)c1ccc(C(C)(C)C)cc1 (stereo not drawn) | -0.5 | 3.0 | -4.6 | 9.9 | 14.1
O=c1[nH]c2ccccc2nc1-c1ccccc1 | 1.2 | 0.3 | -4.1 | 3.3 | -15.9
O=C(Nc1ccncc1)c1cc(S(=O)(=O)N2CCCCC2)ccc1Cl | 0.0 | 2.2 | -1.5 | 5.2 | 6.7
C[N+]1=C(/C=C/Nc2ccccc2Cl)C(C)(C)c2ccccc21 | -0.9 | -26.7 | -5.0 | -26.7 | 36.5
O=C(Cn1cc(C(=O)c2ccco2)c2ccccc21)NC1CCCCC1 | 0.2 | -87.0* | 29.6 | -89.7 | 11.7
CCCN(CCC)c1nc(N)c(C#N)c(CC#N)c1C#N | 1.5 | 79.3 | -0.6 | 115.0* | 21.5
O=C(CN1CCOCC1)N/N=C/C(Br)=C\c1ccccc1 | 0.0 | 11.3 | 11.9 | 30.8 | -33.2
C/C=C/C(=O)OCC(=O)Nc1ccccc1Br | -0.4 | 9.2 | 18.4 | 19.8 | 0.7
CS(=O)(=O)N(CC(=O)Nc1ccc(CC#N)cc1)c1ccc(C23CC4CC(CC(C4)C2)C3)cc1 | 1.0 | 48.1 | 10.9 | 60.4* | 70.1*
COc1ccc(C(=O)NCc2nnc(SCC(=O)N3CCc4ccccc43)n2CCc2ccccc2)cc1 | 0.1 | 31.1 | ? | 79.7* | 25.7
CCCCn1c(SCC(=O)NCc2ccco2)nc2c(sc3ccccc32)c1=O | 0.1 | -65.3* | 0.7 | -73.4 | 30.2
CSc1cccc(NS(=O)(=O)c2cc(Br)cnc2N)c1 | -0.5 | -61.3* | 0.8 | -69.8 | -1.2
COC(=O)c1cc2ccsc2n1Cc1nc(-c2ccc(Cl)cc2)oc1C | -0.1 | -78.8* | -6.5 | -83.4 | 28.8
Cc1ccc(N(C(=O)CNC(=O)c2ccco2)C(C(=O)NC2CCCC2)c2ccncc2)cc1C (stereo not drawn) | 0.1 | 15.7 | -13.3 | 16.8 | -8.3
Cc1ccc(Cl)cc1NC(=O)CCC(=O)O | -0.4 | -3.5 | 1.5 | -12.1 | -9.8
